PGC1a acetyl inh: lowers PGC1a acetylation signal in U2OS cells; inhibition, % at 15.6 µM; 350,000 tested, 0.17% active; AID 651687; AlphaScreen anti-acetyl-lysine; with virally co-expressed GCN5 acetyltransferase;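 active = every replicate shows inhibition of at least 40%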
Cneo AK release: Cryptococcus neoformans lysis via adenylate kinase release | AID 651654 | lysis activity, % at 15 µM | 360,000 tested, 0.2% active | C. neoformans lysis, adenylate kinase release luminescence, 4 h; normalised: neutral wells 0, clomiphene wells 100;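 active = mean lysis activity across replicates of at least 80%, whatever share of replicates individually reach that level; inactive = mean lysis activity below 80%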
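Material – Cryptococcus neoformans yeast cells · Quantity – 5 × 10^6 yeast cells/mL · Buffer or medium – YPD medium · Compound – single dose · Timing – 4 h static compound exposure, 37 °C, read 1 h post-reagent · Signal – adenylate kinase release luminescence · Read-out basis – lysis from increased AK signal · Benchmarks – Clomiphene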
SIRT5 block: inhibitors of human sirtuin-5 desuccinylase | AID 652115 | 330,000 tested, 1.1% active | inhibition, % at 15 µM | Purified SirT5, succinyl-peptide AMC, trypsin-coupled fluorescence | Q9NXA8; in the data active = inhibition above about 15%
Target sequence (Q9NXA8 whole entry, looked up): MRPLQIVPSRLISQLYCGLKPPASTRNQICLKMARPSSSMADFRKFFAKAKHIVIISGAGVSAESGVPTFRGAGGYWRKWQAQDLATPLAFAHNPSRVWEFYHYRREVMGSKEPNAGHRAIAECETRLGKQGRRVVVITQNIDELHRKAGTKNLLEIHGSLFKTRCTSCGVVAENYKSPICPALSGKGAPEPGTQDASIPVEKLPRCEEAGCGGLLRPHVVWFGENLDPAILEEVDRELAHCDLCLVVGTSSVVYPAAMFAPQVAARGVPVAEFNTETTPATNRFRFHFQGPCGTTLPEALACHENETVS
rRNA inh HTS: inhibits bacterial ribosomal RNA function over humanized ribosomes; 350,000 tested, 1.6% active; GFP signal change (wild-type ribosome), % (test concentration not listed); E. coli WT GFP vs humanized-ribosome RFP mutants, fluorescence, 24 h; stronger effect = lower value; DMSO median 0, no signal -100; AID 720706;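 active = significant combined selectivity score with lowered wild-type GFP, culture density cut under 30%, mutant RFP and density less affected; inactive = any of these conditions unmet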
C2C12 statin: protects C2C12 myotubes from simvastatin toxicity; ATP luminescence, 48 h; scaled: DMSO 0, geranylgeraniol control 100; rescue of ATP level, % at 7.49 µM; 330,000 tested, 0.78% active;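 active = mean ATP rescue above about 67%, or every replicate alone reaching that limit, limit read from the data, passing the limit was not always enough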;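 note: myotubes were challenged with 10 µM simvastatin during compound exposure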
S100A4 inh HTS: inhibitors of human S100A4 binding to myosin IIA peptide; P26447; inhibition, % at 10.7 µM; AID 652163; S100A4/TAMRA-MyoIIA peptide fluorescence polarization; 360,000 tested, 0.14% active;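 active = mean inhibition of at least 70% across replicates, with every replicate also reaching that level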
Target sequence (P26447 whole entry, looked up): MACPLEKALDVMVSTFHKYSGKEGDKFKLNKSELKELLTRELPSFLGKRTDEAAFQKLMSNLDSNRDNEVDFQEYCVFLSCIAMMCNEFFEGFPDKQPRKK
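Material: S100A4 monomer protein | Medium: HEPES pH 7.2 with CaCl2, KCl, NaCl, DTT, Triton | Reagent: Labelled myosin peptide probe, 5 nM | Doses: One dose per compound | Times: 5 min incubation before reading | Benchmarks: Neutral control DMSO, positive control TFP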
Numbers stand for hits. Only some compounds are listed: those with a hit (about 3% of all), similar ones and a draw of the others.

Screening C[C@H]1CN([C@@H](C)CO)C(=O)c2c(c3ccccc3n2C)-c2ccccc2CO[C@H]1CN(C)Cc1ccccc1 returned SIRT5 block 19.2, rRNA inh HTS inactive and S100A4 inh HTS inactive.
Screening COc1ccc(/C=C/C2=NC(=C\N(C)C)/C(=O)O2)cc1 returned PGC1a acetyl inh inactive, Cneo AK release inactive and C2C12 statin 114.
Screening COc1ccc(-c2cc(C(=O)Nc3ccc(S(=O)(=O)Nc4onc(C)c4C)cc3)c3ccccc3n2)cc1 returned PGC1a acetyl inh inactive, Cneo AK release inactive, SIRT5 block inactive, rRNA inh HTS -18, C2C12 statin inactive and S100A4 inh HTS inactive.
O=C1CCCn2cc(nn2)COC[C@@H](Cc2ccccc2)N1 was read as Cneo AK release inactive, SIRT5 block inactive, rRNA inh HTS inactive and S100A4 inh HTS 116.5.
C[C@H](CO)N1C[C@H](C)[C@H](CN(C)Cc2ccc(-c3ccccc3)cc2)Oc2c(NC(=O)c3ccncc3)cccc2C1=O was read as PGC1a acetyl inh inactive, Cneo AK release 111, SIRT5 block inactive, rRNA inh HTS inactive, C2C12 statin inactive and S100A4 inh HTS inactive.
Screening O=C(CN1CCCc2ccccc21)N/N=C/c1ccc(O)cc1O returned Cneo AK release inactive, rRNA inh HTS -14.6 and S100A4 inh HTS inactive.
C/C=C/c1ccc2c(c1)O[C@H](CN(C)C(=O)NC1CCCC1)[C@@H](C)CN([C@H](C)CO)S2(=O)=O was read as PGC1a acetyl inh inactive, Cneo AK release inactive, SIRT5 block inactive, rRNA inh HTS inactive, C2C12 statin inactive and S100A4 inh HTS inactive.
CC(C)CCOc1ccc(C(=O)O)cc1 was read as PGC1a acetyl inh inactive, Cneo AK release inactive and C2C12 statin inactive.
O=C(C[C@H]1CC[C@@H]2[C@H](COC[C@H](O)CN2C(=O)Nc2ccc3c(c2)OCO3)O1)N1CCN(c2ccccc2)CC1 was read as PGC1a acetyl inh inactive, Cneo AK release inactive, SIRT5 block inactive, rRNA inh HTS inactive, C2C12 statin inactive and S100A4 inh HTS 123.1.
C[C@H]1CCCCO[C@@H](CN(C)C(=O)CCC(F)(F)F)[C@@H](C)CN([C@@H](C)CO)C(=O)c2cc(NC(=O)NC3CCCCC3)ccc2O1 was read as PGC1a acetyl inh inactive, Cneo AK release inactive, SIRT5 block inactive, rRNA inh HTS inactive and S100A4 inh HTS inactive.
Screening Cc1csc(NC(=O)c2ccc(S(C)(=O)=O)cc2)n1 returned PGC1a acetyl inh inactive, SIRT5 block 19.3, rRNA inh HTS inactive and S100A4 inh HTS inactive.
C[C@H]1CN([C@@H](C)CO)C(=O)c2cc(-c3ccc(F)cc3)cnc2O[C@H]1CN(C)C(=O)c1ccccn1 was read as PGC1a acetyl inh inactive, Cneo AK release inactive, SIRT5 block inactive, rRNA inh HTS inactive, C2C12 statin inactive and S100A4 inh HTS inactive.
`CC(=O)n1cc(N(C(=O)CCl)c2ccccc2)c2ccccc21` gave PGC1a acetyl inh inactive, Cneo AK release inactive, SIRT5 block inactive, rRNA inh HTS inactive and S100A4 inh HTS inactive.
Screening Cc1noc(C)c1NC(=O)Nc1ccc2c(c1)CC(=O)N([C@H](C)CO)C[C@@H](C)[C@@H](CN(C)S(=O)(=O)c1ccc(F)cc1)O2 returned PGC1a acetyl inh inactive, Cneo AK release inactive, SIRT5 block inactive, rRNA inh HTS inactive, C2C12 statin inactive and S100A4 inh HTS inactive.
Screening CN(Cc1cccc(F)c1)C(=O)CN1CCN(S(=O)(=O)c2ccc3c(c2)OCCCO3)CC1 returned PGC1a acetyl inh inactive, Cneo AK release inactive, SIRT5 block inactive, rRNA inh HTS inactive, C2C12 statin inactive and S100A4 inh HTS inactive.
CC(C)NC(=O)Cn1cnc2c1c(=O)n(C)c(=O)n2C was read as PGC1a acetyl inh inactive, Cneo AK release inactive and C2C12 statin inactive.
CCOC(=O)C1=C(C)Nc2ncnn2C1c1ccccc1F (centres undefined) was read as PGC1a acetyl inh inactive, Cneo AK release inactive and C2C12 statin 81.
Screening Cc1cccc(-c2ccc([C@H]3[C@H](CO)N4CCCCN(S(=O)(=O)c5ccccc5C)C[C@@H]34)cc2)c1 returned PGC1a acetyl inh inactive, Cneo AK release inactive, SIRT5 block inactive, rRNA inh HTS -39 and S100A4 inh HTS inactive.
`O=C(C[C@H]1CC[C@@H]2[C@H](COC[C@H](O)CN2Cc2nccs2)O1)NCc1ccc(F)cc1` gave PGC1a acetyl inh inactive, Cneo AK release inactive, SIRT5 block inactive, rRNA inh HTS inactive, C2C12 statin inactive and S100A4 inh HTS inactive.
Cc1cc(C(=O)N/N=C/c2cccc(OC(=O)c3cccc(Br)c3)c2)n[nH]1 was read as PGC1a acetyl inh inactive, Cneo AK release inactive, SIRT5 block inactive, rRNA inh HTS inactive and S100A4 inh HTS inactive.
Screening C[C@@H]1CN([C@@H](C)CO)C(=O)Cc2cc(NC(=O)Nc3ccccc3)ccc2O[C@H]1CN(C)S(=O)(=O)c1ccc(F)cc1 returned PGC1a acetyl inh inactive, Cneo AK release inactive, SIRT5 block 18, rRNA inh HTS inactive, C2C12 statin inactive and S100A4 inh HTS inactive.
Screening COc1cccc(N2CCN(C(=O)c3ccc(CS(=O)Cc4ccccc4Cl)o3)CC2)c1 (centres undefined) returned PGC1a acetyl inh inactive, Cneo AK release inactive, SIRT5 block inactive, rRNA inh HTS -31, C2C12 statin inactive and S100A4 inh HTS inactive.
`COc1cc(C(=O)ON=C2C3CC4CC(C3)CC2C4)cc(OC)c1OC` gave PGC1a acetyl inh inactive, Cneo AK release inactive, SIRT5 block inactive, rRNA inh HTS -22, C2C12 statin inactive and S100A4 inh HTS inactive.
Oc1ccc(/C=N/Nc2cc(N3CCOCC3)nc(N3CCOCC3)n2)cc1O was read as SIRT5 block inactive, rRNA inh HTS -25 and S100A4 inh HTS inactive.
For C[C@@H]1CN([C@H](C)CO)C(=O)c2cc(NS(C)(=O)=O)ccc2O[C@H]1CN(C)Cc1ccc(Oc2ccccc2)cc1 the results were PGC1a acetyl inh inactive, Cneo AK release inactive, SIRT5 block inactive, rRNA inh HTS inactive, C2C12 statin inactive and S100A4 inh HTS inactive.
`Cc1ccc(C(=O)Nc2nc(C)c(C(=O)Nc3ccc4c(c3)CCC4)s2)cc1` gave PGC1a acetyl inh inactive, Cneo AK release inactive, SIRT5 block inactive, rRNA inh HTS -30, C2C12 statin inactive and S100A4 inh HTS inactive.
For O=C(C[C@@H]1C=C[C@@H](NC(=O)C2CCC2)[C@H](CO)O1)NCCCN1CCOCC1 the results were PGC1a acetyl inh inactive, Cneo AK release inactive, SIRT5 block inactive, rRNA inh HTS inactive, C2C12 statin inactive and S100A4 inh HTS inactive.
Screening COc1ccc2c3c(n(C)c2c1)[C@@H](CO)N(C(=O)C1CCCC1)CC31CN(C(=O)Nc2cccc(F)c2)C1 returned SIRT5 block inactive, rRNA inh HTS inactive and S100A4 inh HTS inactive.

High-throughput results: PubChem BioAssay, Broad Institute
